Bioassay records (PubChem)
PGC1a acetyl inh: modulators of PGC1a acetylation | 0.17% of 350,000 active | U2OS PGC1a acetylation, AlphaScreen anti-acetyl-lysine; with virally co-expressed GCN5 acetyltransferase | inhibition, % at 15.6 µM | AID 651687;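 active = every replicate shows inhibition of at least 40%; inconclusive = mean inhibition at least 40% but some replicate below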
S100A4 inh HTS: inhibitors of human S100A4 binding to myosin IIA peptide; S100A4/TAMRA-MyoIIA peptide fluorescence polarization; inhibition, % at 10.7 µM; 0.14% of 360,000 active;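 active = mean inhibition of at least 70% across replicates, with every replicate also reaching that level; inconclusive = mean inhibition reaches 70% but some replicates fall short; inactive = mean inhibition below 70%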
Target sequence (P26447 whole entry, looked up): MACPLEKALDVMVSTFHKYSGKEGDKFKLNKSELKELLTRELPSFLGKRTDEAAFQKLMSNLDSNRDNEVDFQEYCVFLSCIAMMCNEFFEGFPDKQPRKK
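Test system: S100A4 monomer protein. Medium: HEPES buffer with Ca2+, pH 7.2. Reagent: fluorescent myosin IIA peptide, 5 nM. Compound dosing: single-point compound testing. Timing: 5 min between mix addition and reading. Benchmarks: DMSO neutral and TFP positive wells.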
SIRT5 block: inhibitors of human sirtuin-5 desuccinylase. Q9NXA8. Purified SirT5, succinyl-peptide AMC, trypsin-coupled fluorescence. inhibition, % at 15 µM. 1.1% of 330,000 active. AID 652115; in the data active = inhibition above about 15%; inconclusive = no clear call, values can overlap the other calls
Target sequence (Q9NXA8 whole entry, looked up): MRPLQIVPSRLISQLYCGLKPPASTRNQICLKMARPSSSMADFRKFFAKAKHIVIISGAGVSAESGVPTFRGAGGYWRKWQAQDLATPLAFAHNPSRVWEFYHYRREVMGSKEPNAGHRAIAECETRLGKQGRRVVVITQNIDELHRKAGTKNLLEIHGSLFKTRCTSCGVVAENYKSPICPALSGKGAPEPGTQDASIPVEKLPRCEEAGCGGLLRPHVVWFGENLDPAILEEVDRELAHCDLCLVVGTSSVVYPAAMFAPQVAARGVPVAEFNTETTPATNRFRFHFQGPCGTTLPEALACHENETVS
C2C12 statin: suppressors of simvastatin-induced myotoxicity in C2C12 myotubes | ATP luminescence, 48 h; scaled: DMSO 0, geranylgeraniol control 100 | rescue of ATP level, % at 7.49 µM | 0.78% of 330,000 active;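 active = mean ATP rescue above about 67%, or every replicate alone reaching that limit, limit read from the data, passing the limit was not always enough; inconclusive = no clear call, values can overlap the other calls; inactive = mean under the limit and some replicate under it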;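 also: myotubes were challenged with 10 µM simvastatin during compound exposure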
DENV2 CPE rescue: DENV2-induced cell death inhibition; DENV2-infected cells, cytopathic effect rescue, plate reader; CPE inhibition, % at 9.99 µM; 1.7% of 350,000 active; AID 651640; in the data active = CPE inhibition above about 20%, passing the limit was not always enough; inconclusive = no clear call, values can overlap the other calls; tested in BHK-21 cells
Hits are given with their value; – = inactive; ? = inconclusive; · = no result shown; ! = not confirmed by another sample. An excerpt weighted towards active compounds, which were near 2.9% of everything screened.

SMILES	PGC1a acetyl inh	S100A4 inh HTS	SIRT5 block	C2C12 statin	DENV2 CPE rescue
C[C@H]1CN([C@@H](C)CO)C(=O)c2ccccc2-c2ccccc2CO[C@H]1CN(C)S(=O)(=O)c1ccccc1	–	–	–	·	–
C[C@@H]1CN([C@@H](C)CO)C(=O)Cc2cc(NC(=O)C3CCCCC3)ccc2O[C@H]1CN(C)CC1CC1	–	–	–	–	76
O=C(C[C@@H]1CC[C@@H](NC(=O)C2CCC2)[C@@H](CO)O1)NCc1ccccc1Cl	–	–	–	–	–
O=C(CC1CC1)N1CC2(C1)[C@@H](c1ccccc1)[C@@H](CO)N2C(=O)C1CCOCC1	–	–	–	·	–
Cc1ccc(S(=O)(=O)N(C)C[C@@H]2Oc3ccc(NC(=O)c4ccncc4)cc3CC(=O)N([C@@H](C)CO)C[C@@H]2C)cc1	–	–	–	–	57
O=C(O)c1ccc(S(=O)(=O)N(Cc2ccccc2)C2CCCCC2)cc1	·	–	22	–	–
O=C(NCCC1=CCCCC1)C1COc2ccccc2O1 (centres undefined)	–	·	·	146	·
CCc1cccc(NC(=O)c2ccc(CNc3c(N4CCCC4)c(=O)c3=O)cc2)c1	–	–	–	100	–
COCC(=O)N1CC2(CN(C(=O)c3ccccn3)C2)c2c(n(C)c3cc(OC)ccc23)[C@H]1CO	–	–	–	·	–
Cc1noc(C)c1NC(=O)N(C)C[C@@H]1Oc2c(NC(=O)Nc3ccc(C(F)(F)F)cc3)cccc2C(=O)N([C@@H](C)CO)C[C@@H]1C	–	–	–	–	31.5
Cc1c(NC(=O)c2ccccc2NC(=O)c2ccccc2)cccc1C(=O)O	–	–	–	–	–
COc1ccc2c3c(n(C)c2c1)[C@@H](CO)N(S(=O)(=O)c1ccc(C)cc1)CC31CN(S(=O)(=O)c2ccc(C)cc2)C1	–	·	·	·	63
C[C@H](CO)N1C[C@H](C)[C@@H](CN(C)C(=O)C2CCCCC2)OCCCC[C@H](C)Oc2ccc(NC(=O)Nc3ccc(F)cc3)cc2C1=O	–	–	22	·	–
Cc1ccccc1NC(=O)COC(=O)c1n[nH]c(=O)c2ccccc12	·	–	–	–	–
CCOC(=O)c1oc2cccc(OC(C)=O)c2c1C	–	·	·	147	·
O=S1(=O)N[C@@H](Cc2ccccc2)COc2cc(N3CCOCC3)ccc21	·	–	–	·	54
CS(=O)(=O)Nc1ccc2c(c1)[C@H]1C[C@@H](CC(=O)NCc3cc(F)ccc3F)O[C@@H](CO)[C@H]1O2	–	–	–	–	–
CCC(=O)Nc1ccc2c(c1)OC[C@@H](C)N(C(=O)C1CCC1)C[C@@H](C)[C@@H](OC)CN(C)C2=O	–	–	–	–	?
CCOC(=O)C1CSCCS(=O)(=O)N1Cc1ccccc1C (centres undefined)	·	–	–	·	–
Cc1cc(-c2ccccc2)nc(N/N=C/c2ccc(O)cc2)n1	–	–	–	–	–
COc1ccc2c3c([nH]c2c1)[C@H](CO)N(C(=O)c1cnccn1)CC31CN(C(=O)c2cnccn2)C1	–	·	·	·	–
O=C(C1CCOCC1)N1[C@H](CO)[C@@H](c2ccccc2)C12CN(Cc1cccnc1)C2	–	–	–	·	97
C[C@H]1CN([C@@H](C)CO)C(=O)c2cccc(NC(=O)CCCCCC(=O)Nc3ccccc3N)c2O[C@H]1CN(C)CC1CCCCC1	–	–	–	·	–
O/N=C/c1cc(Br)ccc1OCc1ccccc1F	–	·	·	–	·
CC(C)CC#Cc1cnc2c(c1)C(=O)N([C@H](C)CO)C[C@@H](C)[C@H](CN(C)C(=O)C1CCOCC1)O2	–	–	–	–	38
SMILES	PGC1a acetyl inh	S100A4 inh HTS	SIRT5 block	C2C12 statin	DENV2 CPE rescue
O=C(Nc1ccc(Cl)cc1)Nc1ccccc1CC[N+](=O)[O-]	–	–	–	104	–
C[C@H](CO)N1C[C@H](C)[C@@H](CN(C)Cc2ccccc2F)Oc2ncc(Br)cc2C1=O	64!	–	–	–	–
CC1(C(=O)Nc2cccc(OC(F)(F)F)c2)Cc2c(-c3cccc(C(N)=O)c3)ccnc2O1 (centres undefined)	·	–	–	–	21
O=C(NC(=S)Nc1ccccc1N1CCCC1)c1cccs1	51	–	–	·	–
CN1CCN(C(=O)C[C@@H]2C[C@@H]3c4cc(NC(=O)Nc5ccc(F)cc5)ccc4O[C@@H]3[C@H](CO)O2)CC1	–	–	–	–	–
COc1ccc(S(=O)(=O)Nc2ccc3c(c2)C(=O)N([C@@H](C)CO)C[C@H](C)[C@H](CN(C)S(=O)(=O)c2ccc(Cl)cc2)OCCCC[C@H](C)O3)cc1	–	–	–	·	25.3
CCC(OC(=O)c1cccs1)C(=O)NCc1ccco1 (centres undefined)	–	·	·	102	·
CCC(=O)N1CCC2(CC1)CN(Cc1nccs1)[C@H](CO)c1c2c2ccc(OC)cc2n1C	·	–	·	·	–
COc1ccc2c(CN3CCCC3)cc(=O)oc2c1	–	–	19	–	–
Cn1ccnc1SCC(=O)Nc1cccc(C#N)c1	·	–	–	–	87
C[C@@H]1CN([C@H](C)CO)C(=O)c2cc(NC(=O)c3ccncc3)ccc2O[C@@H](C)CCCCO[C@H]1CN(C)Cc1ccccc1	–	–	–	·	–
CC(=O)N(C)C[C@@H]1Oc2ncc(C#Cc3ccccc3F)cc2C(=O)N([C@@H](C)CO)C[C@@H]1C	–	–	–	–	–
O=C(O)c1cc(N/N=C/c2ccc(N3CCOCC3)s2)ccc1Cl	·	–	36	·	–
CCN1[C@H](C(=O)NCc2ccccc2)[C@@H](CO)[C@@H]2Cn3c(ccc(-c4ccncc4)c3=O)[C@@H]21	–	–	19	–	–
CCC1(C)C2(C#N)C(N)=NC(OC)(OC)C12C#N (centres undefined)	–	·	·	72	·
CCCNC(=O)N(C)C[C@H]1Oc2cc(C#CC(C)C)ccc2S(=O)(=O)N([C@H](C)CO)C[C@@H]1C	–	–	18.6	–	–
COCC(=O)Nc1ccc2c(c1)[C@@H]1C[C@@H](CC(=O)NCc3ccc(-c4ccccc4)cc3)O[C@H](CO)[C@@H]1O2	–	–	–	–	–
O=C(C1CCCC1)N1CC2(C1)[C@H](c1ccccc1)[C@@H](CO)N2CCC(F)(F)F	–	–	–	·	–
COc1cc(CNCCN2CCOCC2)ccc1OCc1cccc(Cl)c1	–	·	·	–	·
COc1cc(-c2nnc(SCC#CCO)o2)cc(OC)c1OC	–	–	–	114.4	·
C[C@@H](NC(=O)C[C@H]1CC[C@H](NC(=O)Nc2ccc3c(c2)OCO3)[C@H](CO)O1)c1ccccc1	–	–	–	–	–
COC(=O)N1C(=O)[C@](c2ccc(Cl)cc2)(C(C)C)N1C(=O)OC	·	–	·	–	50
C[C@H]1CN([C@@H](C)CO)C(=O)c2cccc(NC(=O)Nc3ccc(F)cc3)c2O[C@H]1CN(C)C(=O)NC1CCCCC1	–	–	–	–	–
CCCNC(=O)N1[C@@H]2CNC[C@H]1C2c1ccc(-c2ccc(C)cc2)cc1 (some centres undefined)	–	·	·	·	38
CC1=NCCN1CCNC(=O)Nc1cc(C)cc(C)c1	–	–	21	·	–
O=c1[nH]c2ccc(NC(=S)Nc3ccc(Cl)cc3)cc2[nH]1	–	·	·	–	·
CNC[C@H]1Oc2ccc(NC(=O)C3CCCCC3)cc2CC(=O)N([C@H](C)CO)C[C@@H]1C	–	–	–	–	90!
O=C(C[C@H]1CC[C@H]2[C@@H](COC[C@H](O)CN2S(=O)(=O)c2cccc(Cl)c2)O1)Nc1ccc(-c2ccccc2)cc1	–	–	–	–	–
